The series can be described thus: Octanol–water partitioning in the presence of sodium dodecanoate. The series is classed as physicochemical. Particulars: mean ± SD; octanol–water partitioning with sodium dodecanoate (2.5 equiv); D2O. The method, boiled down: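 Test compound dissolved in D2O as 0.02 M stock, mixed with equal volume of octanol, with or without sodium dodecanoate (2.5 equiv), triplicate tubes each. Vortexed 30 s, centrifuged 15 min, ambient ~22 °C. Aqueous-layer NMR integrations pre- and post-wash compared. Partitioning taken as difference between octanol-only and octanol + lipid washes, averaged over three replicates.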

Here are results for four molecules from PMC10073267 (Journal of peptide science : an official publication of the …, 2023).

For `CC(=O)N[C@@H](CCCN=C(N)N)C(N)=O` [1·H^+, Ac-Arg-NH2], the “Percent in Aqueous Layer” value stood at 30.4 ± 1.5%.

With `CNC(=O)[C@H](CCCNC(=N)N)NC(C)=O` [2·H^+, Ac-Arg-NHMe], the “Percent in Aqueous Layer” value is recorded as 19.8 ± 0.1%. The result for `CC(=O)N[C@@H](CCCNC(=N)N)C(=O)N(C)C` [3·H^+, Ac-Arg-NMe2] reads 18.3 ± 0.7%.

As to `CC(=O)N(C)C(CCCN=C(N)N)C(=O)N(C)C` (stereo not shown) [4·H^+, Ac-(N-Me)Arg-NMe2], the “Percent in Aqueous Layer” value is recorded as 12.7 ± 1.6%.
